According to ChEMBL document CHEMBL1129618, “(+/-)-3-[4'-(N,N-dimethylamino)cinnamyl]benzazepine analogs: novel dopamine D1 receptor antagonists” (J Med Chem, 1996):
pKi: −log10 of the molar value. Values belong to the compound of their own block, whether it stands above or below them.

Assays:
D(2) dopamine receptor = D(2) dopamine receptor (Rattus norvegicus, UniProt P61169); experiment: Affinity for Dopamine receptor D2 binding measured by sulpiride […] to rat striatal membrane; design: species or system Striatum; settings: for pKi: read-out: Ki
Chain of D(2) dopamine receptor (P61169 whole entry): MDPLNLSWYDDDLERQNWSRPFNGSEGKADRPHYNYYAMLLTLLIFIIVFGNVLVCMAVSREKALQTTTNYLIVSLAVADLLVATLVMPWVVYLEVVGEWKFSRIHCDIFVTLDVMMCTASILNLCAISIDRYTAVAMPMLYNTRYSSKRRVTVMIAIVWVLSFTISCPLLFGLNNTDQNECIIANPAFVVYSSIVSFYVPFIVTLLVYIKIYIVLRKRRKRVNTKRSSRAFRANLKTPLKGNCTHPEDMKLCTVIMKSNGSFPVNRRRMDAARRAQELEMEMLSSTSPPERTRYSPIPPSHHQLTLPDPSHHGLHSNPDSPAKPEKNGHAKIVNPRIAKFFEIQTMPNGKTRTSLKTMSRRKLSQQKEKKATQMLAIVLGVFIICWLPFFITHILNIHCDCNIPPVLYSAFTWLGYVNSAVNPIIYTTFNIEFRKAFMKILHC
How it was run: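 Competition binding against [³H]sulpiride at D2 sites in rat striatal (caudate putamen) membranes. Ki values are means ± SEM of at least three determinations, each run in triplicate.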

D(1A) dopamine receptor [1] = target: T1, D(1A) dopamine receptor (Rattus norvegicus, UniProt P18901); experiment: Dopamine receptor D1 antagonistic activity as ability to block dopamine-stimulated adenylate cyclase in rat caudate; assay type: functional
T1 sequence (P18901 whole entry): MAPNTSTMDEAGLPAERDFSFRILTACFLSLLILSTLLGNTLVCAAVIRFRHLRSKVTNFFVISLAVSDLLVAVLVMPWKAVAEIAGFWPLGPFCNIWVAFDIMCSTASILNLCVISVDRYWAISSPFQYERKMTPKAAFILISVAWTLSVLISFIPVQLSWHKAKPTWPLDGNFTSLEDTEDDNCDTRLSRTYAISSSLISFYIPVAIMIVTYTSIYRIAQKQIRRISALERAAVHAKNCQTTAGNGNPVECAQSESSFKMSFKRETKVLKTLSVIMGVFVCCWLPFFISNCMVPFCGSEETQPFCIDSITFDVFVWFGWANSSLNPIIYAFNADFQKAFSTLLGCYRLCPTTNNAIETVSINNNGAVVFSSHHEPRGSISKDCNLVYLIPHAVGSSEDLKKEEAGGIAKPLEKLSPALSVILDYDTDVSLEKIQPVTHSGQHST

D(1A) dopamine receptor [2] = target: T1, D(1A) dopamine receptor; experiment: Affinity for Dopamine receptor D1 binding measured by competition against [3H]-SCH- 23390 to rat striatal membrane; design: species or system Striatum
How it was run: (§1)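 Competition binding against [³H]SCH 23390 at D1 sites in rat striatal (caudate putamen) membranes. Ki values are means ± SEM of at least three determinations, each run in triplicate.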

D(1A) dopamine receptor [3] = target: T1, D(1A) dopamine receptor; experiment: Affinity for dopamine receptor D1 binding measured by competition against [3H]-SCH- 23390 to rat striatal membrane; design: species or system Striatum; how it was run: as §1

Compound: CN(C)CCCCCCN1CCc2cc(Cl)c(O)cc2C(c2ccccc2)C1 (stereo unspecified)
pKi (D(2) dopamine receptor): 5.38 | pKi (D(1A) dopamine receptor [1]): 7.68

Compound: COc1cc2c(cc1Br)CCN(C/C=C/c1ccc(N(C)C)cc1)CC2c1ccccc1 (stereo unspecified)
pKi (D(2) dopamine receptor): 5.70

Compound: CN(C)c1ccc(/C=C/CN2CCc3cc(Cl)c(O)cc3C(c3ccccc3)C2)cc1 (stereo unspecified)
pKi (D(2) dopamine receptor): 6.46 | pKi (D(1A) dopamine receptor [1]): 7.74

Compound: CN(C)CCCCN1CCc2cc(Cl)c(O)cc2C(c2ccccc2)C1 (stereo unspecified)
pKi (D(2) dopamine receptor): 5.46

Compound: CN(C)c1ccc(CCN2CCc3cc(Cl)c(O)cc3C(c3ccccc3)C2)cc1 (stereo unspecified)
pKi (D(1A) dopamine receptor [2]): 7.05

Next, values leading:

pKi (D(2) dopamine receptor): 6.07 | pKi (D(1A) dopamine receptor [3]): 6.92
Compound: CN(C)c1ccc(/C=C/CN2CCc3cc(Br)c(O)cc3C(c3ccccc3)C2)cc1 (stereo unspecified)

Ki (D(2) dopamine receptor): Insoluble | pKi (D(1A) dopamine receptor [3]): 6.68
Compound: Oc1cc2c(cc1Br)CCN(C/C=C/c1ccccc1)CC2c1ccccc1 (stereo unspecified)
